The results in this text go back to ChEMBL document CHEMBL2401716, “Design and stereoselective synthesis of novel isosteviol-fused pyrazolines and pyrazoles as potential anticancer agents” (Eur J Med Chem, 2013).

Common to all, as to assay type: functional, cell-based
For test [1], the system named is Raji. Nature of the test: Antiproliferative activity against human Raji cells after 48 hrs by MTT assay. The method in brief: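 Human B-lymphoma Raji line kept in RPMI-1640 with 10% FBS and 100 U/mL penicillin at 37 °C, 5% CO2, humidified. Cells were plated in 96 wells and treated with compounds for 48 h. MTT (0.5 mg/mL) was added for 4 h, then formazan was taken up in DMSO after supernatant removal and read at 570 nm. Cisplatin served as positive control.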
For orientation: Tetrazolium dyes change colour on reduction, which living cells bring about.

In test [2] the test system is HeLa. Nature of the test: Antiproliferative activity against human HeLa cells after 48 hrs by MTT assay. The procedure, abridged:
(§1)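 Cells seeded in 96-well plates and exposed to compounds for 48 h at 37 °C, 5% CO2. MTT (0.5 mg/mL) then added for 4 h. Supernatant removed, formazan dissolved in DMSO, and OD read at 570 nm. Cisplatin served as positive control.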

Test [3] deals with SGC-7901. The experiment in a line: Antiproliferative activity against human SGC7901 cells after 48 hrs by MTT assay. To be noted: SGC-7901, 48 h. The procedure, abridged:
as §1

Test [4] concerns A549. The experiment in a line: Antiproliferative activity against human A549 cells after 48 hrs by MTT assay. To be noted: A549, 48 h. The procedure, abridged: as §1

SMILES strings stand for the structures.

As to `CCOC(=O)[C@]1(C)CCC[C@@]2(C)[C@@H]3CC[C@@]4(C)C[C@]3(CC[C@@H]21)c1cnn(-c2ccc(Cl)cc2Cl)c14`, the IC50 was determined as 1.09 µM in test [1], 13.5 µM in test [2], 2.71 µM in test [3] and 3.18 µM in test [4].

`CCOC(=O)[C@]1(C)CCC[C@@]2(C)[C@@H]3CC[C@@]4(C)C[C@]3(CC[C@@H]21)c1cnn(-c2cccc(C)c2C)c14`: the IC50 was 3.26 µM in test [1], 37.5 µM in test [2], 19.3 µM in test [3] and 18.2 µM in test [4].

In the case of `CCOC(=O)[C@]1(C)CCC[C@@]2(C)[C@@H]3CC[C@@]4(C)C[C@]3(CC[C@@H]21)c1cnn(-c2c(C)cccc2C)c14`, the IC50 in test [1] worked out at 2.09 µM; in test [2], 20.3 µM; in test [3], 9.17 µM; in test [4] it was 11.8 µM.

In the case of `C[C@@]12CC[C@@H]3[C@@](CC[C@H]4[C@@]3(C)CCC[C@@]4(C)C(=O)O)(CC1=O)C2` [ISOSTEVIOL], the IC50 in test [1], in test [2], in test [3] and in test [4] was more than 50 µM throughout.

As a reminder, the IC50 is the concentration that gives 50% inhibition. The low end stands for higher potency, the high end for lower potency.
